Experimental data as given in ChEMBL document CHEMBL5120742, “Multi-target weapons: diaryl-pyrazoline thiazolidinediones simultaneously targeting VEGFR-2 and HDAC cancer hallmarks” (RSC Med Chem, 2021).
pIC50: −log10 of the molar value.

Key:
[1] = biological target: T1, Histone deacetylase 8 (Homo sapiens, UniProt Q9BY41); assay: Inhibition of recombinant human N-terminal His6-SUMO-tagged C-terminal SII-tagged HDAC8 expressed in Escherichia coli (BL21) DE3 pLysS cells using BocLys(trifluoroacetyl)-AMC as substrate incubated for 30 mins by fluorescence assay
T1 sequence (Q9BY41 whole entry): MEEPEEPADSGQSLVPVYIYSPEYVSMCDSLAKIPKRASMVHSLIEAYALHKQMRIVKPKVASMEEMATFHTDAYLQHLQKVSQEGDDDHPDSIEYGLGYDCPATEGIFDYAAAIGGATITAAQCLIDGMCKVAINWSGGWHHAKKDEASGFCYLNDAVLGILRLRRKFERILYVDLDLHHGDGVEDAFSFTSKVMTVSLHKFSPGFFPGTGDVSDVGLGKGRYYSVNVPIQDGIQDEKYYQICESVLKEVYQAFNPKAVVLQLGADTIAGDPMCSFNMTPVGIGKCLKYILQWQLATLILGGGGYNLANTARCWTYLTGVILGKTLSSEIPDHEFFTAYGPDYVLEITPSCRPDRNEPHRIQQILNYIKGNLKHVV
Method in brief: (§1)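 Catalytic-domain HDAC4 (His6-SUMO/SII-tagged) and full-length codon-optimized human HDAC8 were expressed in E. coli BL21 DE3 pLysS from pET14b. Both were assayed in a two-step fluorogenic format with Boc-Lys(trifluoroacetyl)-AMC, followed by trypsin development. Compounds were screened first at 50 µM for residual activity.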

[2] = biological target: T2, Histone deacetylase 4 (Homo sapiens, UniProt P56524); assay: Inhibition of recombinant human N-terminal His6-SUMO-tagged C-terminal SII-tagged HDAC4 expressed in Escherichia coli (BL21) DE3 pLysS cells assessed as residual activity at 50 uM using BocLys(trifluoroacetyl)-AMC as substrate incubated for 30 mins by fluorescence assay relative to control; method in brief: as §1
T2 sequence (P56524 whole entry): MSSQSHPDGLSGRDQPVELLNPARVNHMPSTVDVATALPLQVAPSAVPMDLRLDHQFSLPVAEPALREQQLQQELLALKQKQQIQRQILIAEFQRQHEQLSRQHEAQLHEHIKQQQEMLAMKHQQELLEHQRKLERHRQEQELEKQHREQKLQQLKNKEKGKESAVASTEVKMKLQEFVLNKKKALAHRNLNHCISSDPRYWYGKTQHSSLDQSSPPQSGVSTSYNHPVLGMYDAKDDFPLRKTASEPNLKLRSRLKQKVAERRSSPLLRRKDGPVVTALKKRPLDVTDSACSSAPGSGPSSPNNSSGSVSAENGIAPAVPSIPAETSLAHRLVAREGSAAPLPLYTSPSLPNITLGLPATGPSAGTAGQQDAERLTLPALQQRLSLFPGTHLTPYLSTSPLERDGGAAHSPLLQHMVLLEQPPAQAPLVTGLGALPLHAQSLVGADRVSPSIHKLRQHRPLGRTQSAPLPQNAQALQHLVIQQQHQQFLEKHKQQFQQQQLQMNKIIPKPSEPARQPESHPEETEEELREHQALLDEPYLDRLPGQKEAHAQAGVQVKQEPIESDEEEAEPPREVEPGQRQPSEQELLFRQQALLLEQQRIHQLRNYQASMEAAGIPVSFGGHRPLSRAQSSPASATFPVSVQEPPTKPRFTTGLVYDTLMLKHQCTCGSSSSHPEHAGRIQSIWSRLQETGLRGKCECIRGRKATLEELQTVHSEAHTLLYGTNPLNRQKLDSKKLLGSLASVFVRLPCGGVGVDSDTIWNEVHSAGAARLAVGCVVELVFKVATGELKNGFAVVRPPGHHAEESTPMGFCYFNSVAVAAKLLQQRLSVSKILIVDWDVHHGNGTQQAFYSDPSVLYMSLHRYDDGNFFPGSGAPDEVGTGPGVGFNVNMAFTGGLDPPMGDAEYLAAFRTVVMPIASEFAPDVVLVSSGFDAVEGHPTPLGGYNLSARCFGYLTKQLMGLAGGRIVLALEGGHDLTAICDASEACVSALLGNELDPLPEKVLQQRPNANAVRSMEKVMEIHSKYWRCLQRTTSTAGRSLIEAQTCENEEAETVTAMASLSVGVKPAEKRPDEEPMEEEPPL

[3] = biological target: T3, Histone deacetylase 8 (Homo sapiens) (UniProt Q9BY41); assay: Inhibition of recombinant human N-terminal His6-SUMO-tagged C-terminal SII-tagged HDAC8 expressed in Escherichia coli (BL21) DE3 pLysS cells assessed as residual activity at 50 uM using BocLys(trifluoroacetyl)-AMC as substrate incubated for 30 mins by fluorescence assay relative to control; method in brief: as §1
T3 sequence (whole entry): T1 sequence (Q9BY41 whole entry)

[4] = biological target: T2, Histone deacetylase 4; assay: Inhibition of recombinant human N-terminal His6-SUMO-tagged C-terminal SII-tagged HDAC4 expressed in Escherichia coli (BL21) DE3 pLysS cells using BocLys(trifluoroacetyl)-AMC as substrate incubated for 30 mins by fluorescence assay; method in brief: as §1
[5] = Cytotoxicity against HUVEC cells assessed as reduction in cell viability after 96 hrs by MTT assay; settings: human
[6] = biological target: Vascular endothelial growth factor receptor 2 (Homo sapiens, UniProt P35968); assay: Inhibition of human VEGFR2 in HUVEC cells assessed as reduction in VEGFR2 phosphorylation at 10 uM incubated for 30 mins by anti-phospho VEGF Tyr 1175 antibody based assay relative to control; type: cell-based
Chain of Vascular endothelial growth factor receptor 2 (P35968 whole entry): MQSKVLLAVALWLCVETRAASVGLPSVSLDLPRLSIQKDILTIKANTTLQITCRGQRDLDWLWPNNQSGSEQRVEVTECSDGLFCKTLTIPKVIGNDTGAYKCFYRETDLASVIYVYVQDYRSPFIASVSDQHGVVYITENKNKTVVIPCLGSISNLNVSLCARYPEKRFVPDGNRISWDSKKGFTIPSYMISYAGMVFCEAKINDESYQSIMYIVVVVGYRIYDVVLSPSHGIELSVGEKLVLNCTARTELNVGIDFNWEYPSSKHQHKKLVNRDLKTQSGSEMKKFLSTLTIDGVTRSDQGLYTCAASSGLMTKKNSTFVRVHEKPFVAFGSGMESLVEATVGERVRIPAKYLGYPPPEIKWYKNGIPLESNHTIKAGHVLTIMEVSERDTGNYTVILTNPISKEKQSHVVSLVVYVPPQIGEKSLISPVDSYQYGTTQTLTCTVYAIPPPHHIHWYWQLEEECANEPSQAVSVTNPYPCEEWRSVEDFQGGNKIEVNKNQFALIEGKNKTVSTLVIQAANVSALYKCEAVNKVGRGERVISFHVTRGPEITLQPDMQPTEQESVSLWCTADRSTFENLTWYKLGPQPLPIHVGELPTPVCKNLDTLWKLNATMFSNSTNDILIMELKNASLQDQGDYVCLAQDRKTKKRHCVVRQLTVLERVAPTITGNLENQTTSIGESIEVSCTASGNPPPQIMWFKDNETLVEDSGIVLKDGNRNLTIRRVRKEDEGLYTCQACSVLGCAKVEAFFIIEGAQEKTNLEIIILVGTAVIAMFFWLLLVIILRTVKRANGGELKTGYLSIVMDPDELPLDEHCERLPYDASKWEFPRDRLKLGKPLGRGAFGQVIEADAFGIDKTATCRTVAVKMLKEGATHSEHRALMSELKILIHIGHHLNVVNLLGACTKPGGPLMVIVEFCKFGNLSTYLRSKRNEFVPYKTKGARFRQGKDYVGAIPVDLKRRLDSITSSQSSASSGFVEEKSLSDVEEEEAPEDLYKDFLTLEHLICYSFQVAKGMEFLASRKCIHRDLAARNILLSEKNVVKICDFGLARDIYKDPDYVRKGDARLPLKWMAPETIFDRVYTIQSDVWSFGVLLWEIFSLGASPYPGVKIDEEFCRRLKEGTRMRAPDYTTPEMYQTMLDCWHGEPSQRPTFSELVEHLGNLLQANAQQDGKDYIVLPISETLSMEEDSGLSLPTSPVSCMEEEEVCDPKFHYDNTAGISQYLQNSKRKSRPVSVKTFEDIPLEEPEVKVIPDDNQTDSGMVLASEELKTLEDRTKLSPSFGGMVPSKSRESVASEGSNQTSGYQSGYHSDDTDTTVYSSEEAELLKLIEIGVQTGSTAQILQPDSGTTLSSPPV
Method in brief: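 HUVECs were seeded at 4000–5000 per well in DMEM with 10% FCS for 12 h, then held 24 h in serum. Compound (10 µM) was added with serum for 30 min at 37 °C. Cells were fixed in 4% formaldehyde and probed with anti-phospho-VEGFR Tyr1175 (1:1000), then an HRP secondary (1:5000). TMB signal was stopped with 2N H2SO4 and read at 450 nm. Percent inhibition is normalized to control.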

[7] = tested on: HT-29; assay: Antiproliferative activity against human HT-29 cells assessed as reduction in cell viability after 48 hrs by MTT assay; type: functional, cell-based; settings: HT-29, 48 h
Method in brief: (§2)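 MCF-7, K562, A549 and HT-29 lines were seeded in 96-well plates and kept overnight at 37 °C, 5% CO2, 95% humidity. They were then exposed to six concentrations (100 to 2.5) for 48 h. After PBS washes, MTT was added for 4 h at 37 °C and formazan was dissolved in DMSO. Absorbance was read at 570 nm. Survival is mean OD of treated wells over the negative control, and IC50 was derived from that.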

[8] = tested on: K562; assay: Antiproliferative activity against human K562 cells assessed as reduction in cell viability after 48 hrs by MTT assay; type: functional, cell-based; settings: K562, 48 h; method in brief: as §2

| pIC50 [1] | Activity [2] [%] | Activity [3] [%] | pIC50 [4] | inhibition [6] [%] | pIC50 [7] | pIC50 [8] | Compound | IC50 at 96 h [5] [µM] |
| --- | --- | --- | --- | --- | --- | --- | --- | --- |
| < 4.30 | 9.4 | 69 | 5.82 | – | – | – | Cc1ccc(C2CC(c3ccc(F)cc3F)=NN2C(=O)COc2ccc(/C=C3/SC(=O)NC3=O)cc2)cc1 (centres undefined) | > 10 |
| < 4.30 | 3.3 | 61 | 5.85 | – | – | – | O=C1NC(=O)/C(=C\c2ccc(OCC(=O)N3N=C(c4ccc(F)cc4)CC3c3ccc(F)cc3)cc2)S1 (centres undefined) | > 10 |
| 4.47 | 17 | 33 | 5.66 | – | – | – | O=C1NC(=O)/C(=C\c2ccc(OCC(=O)N3N=C(c4ccccc4)CC3c3ccc(F)cc3F)cc2)S1 (centres undefined) | – |
| 4.59 | 2.5 | 26 | 5.77 | – | – | – | O=C1NC(=O)/C(=C\c2ccc(OCC(=O)N3N=C(c4ccccc4)CC3c3ccc(F)cc3)cc2)S1 (centres undefined) | – |
| – | – | – | – | – | 6.55 | 6.54 | CC(=O)O[C@H]1C(=O)[C@@]2(C)[C@H]([C@H](OC(=O)c3ccccc3)[C@]3(O)C[C@H](OC(=O)[C@H](O)[C@@H](NC(=O)c4ccccc4)c4ccccc4)C(C)=C1C3(C)C)[C@]1(OC(C)=O)CO[C@@H]1C[C@@H]2O [PACLITAXEL] | – |
| 4.70 | 11 | 39 | 5.80 | – | – | – | O=C1NC(=O)/C(=C\c2ccc(OCC(=O)N3N=C(c4ccccc4)CC3c3ccccc3)cc2)S1 (centres undefined) | – |
| 4.51 | 4.6 | 36 | 5.92 | – | – | – | Cc1ccc(C2CC(c3ccccc3)=NN2C(=O)COc2ccc(/C=C3/SC(=O)NC3=O)cc2)cc1 (centres undefined) | – |

The remaining lines, values behind:

| Compound | pIC50 [1] | Activity [2] [%] | Activity [3] [%] | pIC50 [4] | inhibition [6] [%] | pIC50 [7] | pIC50 [8] | IC50 at 96 h [5] [µM] |
| --- | --- | --- | --- | --- | --- | --- | --- | --- |
| O=C1NC(=O)/C(=C\c2ccc(OCC(=O)N3N=C(c4ccc(F)cc4F)CC3c3ccco3)cc2)S1 (centres undefined) | < 4.30 | 22 | 100 | 4.82 | – | – | – | – |
| O=C1NC(=O)/C(=C\c2ccc(OCC(=O)N3N=C(c4ccc(F)cc4)CC3c3ccccc3)cc2)S1 (centres undefined) | < 4.30 | 10 | 58 | 5.38 | – | – | – | > 10 |
| O=C1NC(=O)/C(=C\c2ccc(OCC(=O)N3N=C(c4ccccc4)CC3c3ccc(Br)cc3)cc2)S1 (centres undefined) | 4.46 | 7 | 21 | 5.92 | – | – | – | – |
| O=C1NC(=O)/C(=C\c2ccc(OCC(=O)N3N=C(c4ccc(F)cc4)CC3c3ccc(F)cc3F)cc2)S1 (centres undefined) | < 4.30 | 10 | 63 | 5.80 | – | – | – | – |
| O=C1NC(=O)/C(=C\c2ccc(OCC(=O)N3N=C(c4ccc(F)cc4)CC3c3ccc(C(F)(F)F)cc3)cc2)S1 (centres undefined) | < 4.30 | 9.2 | 81 | 5.89 | 48.7 | – | – | 6 |
| O=C1NC(=O)/C(=C\c2ccc(OCC(=O)N3N=C(c4ccc(F)cc4)CC3c3ccccc3Cl)cc2)S1 (centres undefined) | < 4.30 | 3.3 | 28 | 5.96 | – | – | – | – |
| O=C1NC(=O)/C(=C\c2ccc(OCC(=O)N3N=C(c4ccc(F)cc4F)CC3c3ccc(F)cc3)cc2)S1 (centres undefined) | < 4.30 | 10 | 69 | 5.82 | – | – | – | – |
| O=C1NC(=O)/C(=C\c2ccc(OCC(=O)N3N=C(c4ccccc4)CC3c3ccccc3Cl)cc2)S1 (centres undefined) | 4.54 | 14 | 27 | 5.92 | 49 | – | – | 2 |
| O=C1NC(=O)/C(=C\c2ccc(OCC(=O)N3N=C(c4ccccc4)CC3c3ccc(C(F)(F)F)cc3)cc2)S1 (centres undefined) | 4.80 | 12 | 8.2 | 6.00 | – | – | – | > 10 |
| Cc1ccc(C2CC(c3ccc(F)cc3)=NN2C(=O)COc2ccc(/C=C3/SC(=O)NC3=O)cc2)cc1 (centres undefined) | < 4.30 | 10 | 81 | 5.74 | – | – | – | – |
